Assays:
[1] = tested on: H108 fibroblasts; assay: Immunoblotting of total cell extracts; format: cell-based, human; conditions: H108 fibroblasts; 2.5 μM WX8 or 2 μM Adriamycin 24 h
Method in brief: (§1)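 Cells were cultured with 2.5 μM test compound for up to 96 h, and attached plus unattached cells were pooled. Whole-cell RIPA lysates were run on 4–12% Bis-Tris gels, transferred to nitrocellulose and blocked in 5% milk/TBS. Primary antibodies went on overnight at 4°C, followed by infrared secondary antibodies and imager quantitation. Each blot carried untreated U2OS as a shared standard, with Ponceau-S histones for normalization and lighter exposures for quantitation. Adriamycin for 24 h (NTERA-2 1 μM, H108 2 μM) served as a DNA-break control.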

[2] = tested on: NTERA-2 ECCs; assay: Immunoblotting of total cell extracts; format: cell-based, human; conditions: NTERA-2, 1 μM Adriamycin, 24 h
Method in brief: as §1

Structure (SMILES): COc1cccc2c1C(=O)c1c(O)c3c(c(O)c1C2=O)C[C@@](O)(C(=O)CO)C[C@@H]3O[C@H]1C[C@H](N)[C@H](O)[C@H](C)O1 [Adriamycin, doxorubicin]
- CASP3 cleavage [1]: Neither WX8 nor Adriamycin induced cleavage
- PARP cleavage [1]: Neither WX8 nor Adriamycin induced cleavage
- CASP3 cleaved [2]: > 90%

— publication PMC8828683 (Stem Cell Reports, 2022)
